Experimental data published in ChEMBL document CHEMBL3112443, “Development of new LXR modulators that regulate LXR target genes and reduce lipogenesis in human cell models” (Eur J Med Chem, 2014).
The source made the active and inactive calls. No cut-off for these calls is given here.

Key:
[1] = biological target: T1, Liver X receptor (Homo sapiens) (UniProt Q13133+P55055); test: Modulation of LXR in human myotubes assessed as reduction of lipogenesis using [1-14C]acetate after 4 days by scintillation counting; assay type: protein assay
Procedure, shortened: (§1)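 Primary myotubes from satellite cells of 6 healthy donors, used after 7 days of differentiation. Treated 4 days with compounds ± T0901317 in 0.1% DMSO, then labelled 24 h with [1-14C]acetate (100 mM as printed). Lysed in NaOH; total lipids isolated by hydrophobic filtration and scintillation-counted. Normalized to protein; fold vs control, mean ± SEM, n = 3–6; dose–response n = 6.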

[2] = biological target: T1, Liver X receptor (Homo sapiens); test: Modulation of LXR in human HepG2 cells assessed as reduction of lipogenesis using [1-14C]acetate at 1 uM after 24 h by scintillation counting
[3] = biological target: T1, Liver X receptor (Homo sapiens); test: Modulation of LXR in human HepG2 cells assessed as decrease of T0901317-induced SCD1 mRNA expression at 10 uM after 4 days by qPCR analysis; assay type: cell-based
[4] = biological target: T1, Liver X receptor (Homo sapiens); test: Modulation of LXR in human myotubes assessed as decrease of T0901317-induced SCD1 mRNA expression at 10 uM after 4 days by qPCR analysis
Procedure, shortened: (§2)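 Cells given 1 mM T0901317 (so in the source) together with […] test compound; DMSO 0.1% vehicle. Myotubes treated 4 days, HepG2 24 h. Total RNA reverse-transcribed with hexamer primers, then SYBR Green qPCR. Expression normalized to 36B4 and given as fold change vs DMSO control, mean ± SEM, n = 3–11 separate experiments, at least 3 parallels each.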

[5] = biological target: T1, Liver X receptor (Homo sapiens); test: Modulation of LXR in human myotubes assessed as increase of D-[14C(U)]deoxy-D-glucose uptake at 1 uM after 4 days by scintillation counting; assay type: protein assay
Procedure, shortened: (§3)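 Primary myotubes, 7 days differentiated, treated 4 days with compounds in 0.1% DMSO. Then given D-[14C(U)]deoxy-D-glucose (100 mM as printed) for 4 h. Washed twice with ice-cold PBS, lysed in 0.1 M NaOH and counted by liquid scintillation. Uptake normalized to protein; mean ± SEM of separate experiments, at least 3 parallels each.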

[6] = biological target: T1, Liver X receptor (Homo sapiens); test: Modulation of LXR in human myotubes assessed as increase of D-[14C(U)]deoxy-D-glucose uptake after 4 days by scintillation counting; assay type: protein assay; procedure, shortened: as §3
[7] = biological target: T1, Liver X receptor (Homo sapiens); test: Modulation of LXR in human myotubes assessed as increase of T0901317-induced lipogenesis using [1-14C]acetate at 1 uM after 4 days by scintillation counting; assay type: protein assay; procedure, shortened: as §1
[8] = biological target: T1, Liver X receptor (Homo sapiens); test: Modulation of LXR in human HepG2 cells assessed as decrease of T0901317-induced FAS mRNA expression at 10 uM after 4 days by qPCR analysis; assay type: cell-based
[9] = biological target: T1, Liver X receptor (Homo sapiens); test: Modulation of LXR in human myotubes assessed as increase of D-[14C(U)]deoxy-D-glucose uptake at 50 uM after 4 days by scintillation counting; assay type: protein assay; procedure, shortened: as §3
[10] = biological target: T1, Liver X receptor (Homo sapiens); test: Modulation of LXR in human myotubes assessed as decrease of T0901317-induced FAS mRNA expression at 10 uM after 4 days by qPCR analysis; procedure, shortened: as §2
[11] = biological target: T1, Liver X receptor (Homo sapiens); test: Modulation of LXR in human HepG2 cells assessed as reduction of T0901317-induced lipogenesis using [1-14C]acetate at 1 uM after 4 days by scintillation counting; assay type: cell-based
[12] = biological target: T1, Liver X receptor (Homo sapiens); test: Modulation of LXR in human myotubes assessed as increase of D-[14C(U)]deoxy-D-glucose uptake at 1 to 50 uM after 4 days by scintillation counting; assay type: protein assay; procedure, shortened: as §3
[13] = biological target: T1, Liver X receptor (Homo sapiens); test: Modulation of LXR in human myotubes assessed as decrease of T0901317-induced ABCA1 mRNA expression at 10 uM after 4 days by qPCR analysis; procedure, shortened: as §2
[14] = biological target: T1, Liver X receptor (Homo sapiens); test: Modulation of LXR in human HepG2 cells assessed as decrease of T0901317-induced ABCA1 mRNA expression at 10 uM after 4 days by qPCR analysis; assay type: cell-based
[15] = biological target: T1, Liver X receptor (Homo sapiens); test: Modulation of LXR in human myotubes assessed as increase of ABCA1 mRNA expression at 10 uM after 4 days by qPCR analysis
Procedure, shortened: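 Primary human myotubes (satellite cells from abdominal muscle of 6 healthy donors, differentiated 7 days at 5.5 mM glucose, 25 pM insulin) treated with compound or 0.1% DMSO for 4 days. Total RNA reverse-transcribed with hexamer primers; SYBR Green qPCR. ABCA1 normalised to 36B4 and reported as fold change versus DMSO, mean ± SEM, n = 3–11.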

[16] = biological target: T1, Liver X receptor (Homo sapiens); test: Modulation of LXR in human myotubes assessed as reduction of T0901317-induced lipogenesis using [1-14C]acetate at 10 uM after 4 days by scintillation counting
[17] = biological target: T1, Liver X receptor (Homo sapiens); test: Modulation of LXR in human HepG2 cells assessed as reduction of T0901317-induced lipogenesis using [1-14C]acetate at 1 uM after 24 h by scintillation counting
[18] = biological target: T1, Liver X receptor (Homo sapiens); test: Modulation of LXR in human myotubes assessed as increase of ABCA1 mRNA expression at 10 uM after 4 days by qPCR analysis

Structure (SMILES) | Activity [1] | Activity [2] | Activity [3] | Activity [4] | Activity [5] | Activity [6] | Activity [7] | Activity [8] | Activity [9] | Activity [10] | Activity [11] | Activity [12] | Activity [13] | Activity [14] | Activity [15] | Activity [16] | Activity [17] | Activity [18]
CC(C)CC[C@H](O)[C@@H](C)COCc1ccc(S(=O)(=O)N(COCC[Si](C)(C)C)COCC[Si](C)(C)C)cc1 | Dose-dependent effect | Active | Active | Active | Active | Dose-dependent effect | Active |  |  |  |  |  |  |  |  |  |  | 
COc1ccc2cc(COC[C@H](C)[C@@H](O)CCC(C)C)ccc2c1 |  |  | Active | Active |  | Dose-dependent effect | Active | Active | Active | Active | Active |  |  |  |  |  |  | 
CCCCCCN(CCCCCC)S(=O)(=O)c1ccc(COC[C@H](C)[C@@H](O)CCC(C)C)cc1 |  |  | inactive | inactive |  |  | Active | inactive |  | inactive |  | inactive | inactive | inactive |  |  |  | 
CC(C)CC[C@H](O)[C@@H](C)COCc1ccc(S(=O)(=O)N(C)C2CCCCC2)cc1 |  |  | inactive | inactive | Active | Dose-dependent effect | Active | inactive |  | inactive |  |  | Active | Active |  |  |  | 
CC(C)CC[C@H](O)[C@@H](C)[C@H]1CC[C@H]2[C@@H]3CC=C4C[C@@H](O)CC[C@]4(C)[C@H]3CC[C@]12C |  |  |  |  |  |  |  |  |  |  |  |  | inactive | inactive | Active | Active | Active | Active
